pKi: −log10 of the molar value. The source made the active and inactive calls. The calls are words filed in the database; no cut-off is given here.
Columns and labels:
Mus musculus [1] = test: Reduction of food intake in fasted C57Bl6/J mouse at 10 to 20 mg/kg, ip administered 15 mins prior to food presentation measured for 2 hrs; format: functional, organism-based
Method in brief: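 C57Bl6/J mice (20-25 g), housed singly on a reverse light-dark cycle and fasted 18 h. Dosed ip at 10 and 20 mg/kg in saline with Tween 80 and ethanol (each 2.5 wt%). Weighed food presented 15 min later; intake followed over 3 h. Mean ± SEM; two-way ANOVA with Bonferroni post hoc versus vehicle.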

[2] = target: Cannabinoid receptor 1 (Mus musculus) (UniProt P47746); test: Neutral antagonist activity at CB1 receptor in albino CD1 mouse vas deferens assessed as rightward shift in WIN 55,212-2 concentration response curve for electrically evoked contractions at 0.1 to 10 uM treated 20 mins before first addition of WIN 55,212-2
Chain of Cannabinoid receptor 1 (Mus musculus) (P47746 whole entry): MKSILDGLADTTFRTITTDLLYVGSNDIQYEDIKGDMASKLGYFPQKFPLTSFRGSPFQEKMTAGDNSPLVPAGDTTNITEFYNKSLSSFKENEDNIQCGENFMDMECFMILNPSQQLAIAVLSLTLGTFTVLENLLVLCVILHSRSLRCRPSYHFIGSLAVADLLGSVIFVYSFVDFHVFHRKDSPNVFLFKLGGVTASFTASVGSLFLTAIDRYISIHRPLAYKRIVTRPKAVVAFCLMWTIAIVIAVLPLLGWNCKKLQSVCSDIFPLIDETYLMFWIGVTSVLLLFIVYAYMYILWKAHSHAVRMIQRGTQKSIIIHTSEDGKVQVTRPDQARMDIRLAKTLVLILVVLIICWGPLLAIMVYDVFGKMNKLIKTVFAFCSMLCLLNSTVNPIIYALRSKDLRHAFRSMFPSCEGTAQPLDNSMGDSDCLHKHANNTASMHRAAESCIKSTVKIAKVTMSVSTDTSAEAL
Method in brief: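 Vas deferens from male albino CD1 mice, electrically stimulated as for twitch studies, in Krebs-Henseleit at 37 °C. Compound at a fixed concentration (0.1, 1 or 10 μM; DMSO ≤0.1%) was added 20 min before cumulative WIN 55,212-2. Inhibition of twitches was expressed as percentage of the pre-WIN amplitude; mean ± SEM.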

[3] = target: Cannabinoid receptor 1 (Mus musculus) (UniProt P47746); test: Intrinsic activity at CB1 receptor in albino CD1 mouse vas deferens assessed as increase in amplitude of electrically evoked contractions at 0.1 to 100 uM
Method in brief: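 Vas deferens from male albino CD1 mice (30-40 g) was held at 0.5 g tension in Krebs-Henseleit at 37 °C, gassed with 95% O2/5% CO2. Twitches were evoked by 0.5-s trains of three 0.5-ms pulses at 110% maximal voltage, 0.1 Hz. Compounds (DMSO ≤0.1%) were added once responses were reproducible. Contraction amplitude was compared with control; mean ± SEM, n=5; ANOVA with Bonferroni test.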

[4] = target: Cannabinoid receptor 1 (Mus musculus) (UniProt P47746); test: Neutral antagonist activity at CB1 receptor in mouse N1E-115 cells assessed as inhibition of WIN 55,212-2-induced ERK1/2 phosphorylation at 125 to 500 nM treated 5 mins prior to WIN 55,212-2 challenge by Western blot analysis; format: cell-based
Method in brief: (§1)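 N1E-115 cells were pretreated for 5 min with compound (0.1-1.0 μM; dissolved in D-PBS with 1% DMSO), then exposed for 10 min to WIN55,212-2 (25 nM). Lysates (40 µg total protein) were western blotted for P-ERK 1/2 and expressed as percentage of vehicle. Five independent experiments; one-way ANOVA.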

[5] = target: Cannabinoid receptor 1 (Mus musculus) (UniProt P47746); test: Agonist activity at CB1 receptor in mouse N1E-115 cells assessed as increase in ERK1/2 phosphorylation after 10 mins by Western blot analysis; format: cell-based
Method in brief: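 N1E-115 cells were grown in high-glucose DMEM with 10% FBS at 37 °C, 5% CO2. They were exposed for 10 min to compounds in D-PBS with 1% DMSO, then lysed at 4 °C. P-ERK 1/2 was measured by western blot at 40 µg total protein and expressed as percentage of vehicle. Five independent experiments; one-way ANOVA.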

Mus musculus [6] = organism: Mus musculus; test: Selectivity ratio of Ki for CB1 receptor in CD1 mouse brain membrane without cerebellum to Ki for CB2 receptor in CD1 mouse spleen membrane; format: cell membranes
Cannabinoid receptor 2 = Cannabinoid receptor 2 (Mus musculus, UniProt P47936); test: Displacement of [3H]CP55940 from CB2 receptor in CD1 mouse spleen membrane by liquid scintillation counting analysis; format: cell membranes
Chain of Cannabinoid receptor 2 (P47936 whole entry): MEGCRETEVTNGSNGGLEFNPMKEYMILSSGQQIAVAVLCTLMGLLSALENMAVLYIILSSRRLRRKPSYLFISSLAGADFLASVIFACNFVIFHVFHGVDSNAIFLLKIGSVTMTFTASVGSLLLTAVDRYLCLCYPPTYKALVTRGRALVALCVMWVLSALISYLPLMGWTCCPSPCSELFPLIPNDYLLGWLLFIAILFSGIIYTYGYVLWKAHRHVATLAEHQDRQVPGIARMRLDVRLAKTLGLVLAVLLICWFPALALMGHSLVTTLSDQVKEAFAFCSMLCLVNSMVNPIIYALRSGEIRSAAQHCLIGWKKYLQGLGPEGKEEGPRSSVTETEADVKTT

Cannabinoid receptor 1 = Cannabinoid receptor 1 (Mus musculus, UniProt P47746); test: Displacement of [3H]CP55940 from CB1 receptor in CD1 mouse brain membrane without cerebellum by liquid scintillation counting analysis; format: cell membranes
Chain of Cannabinoid receptor 1 (P47746 whole entry): as the sequence (P47746 whole entry) above

Mus musculus [7] = test: Toxicity in C57Bl6/J mouse assessed as observable adverse events at 20 mg/kg, ip; format: organism-based; design: dose 20 mg/kg, route intraperitoneal; settings: in vivo
Mus musculus [8] = test: Reduction of food intake in fasted C57Bl6/J mouse at 10 to 20 mg/kg, ip administered 15 mins prior to food presentation measured after 2 to 3 hrs; format: functional, organism-based
Method in brief: (§2)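 Male-unspecified C57Bl6/J mice (20-25 g) were housed singly on a reverse light-dark cycle and fasted 18 h. Compounds in saline with 2.5% Tween 80 and 2.5% ethanol, or vehicle, were given ip; food was presented 15 min later. Intake was recorded over 3 h. Mean ± SEM; two-way ANOVA with Bonferroni test.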

[9] = target: Cannabinoid receptor 1 (Homo sapiens) (UniProt P21554); test: Intrinsic activity at human recombinant CB1 receptor transfected in CHO cells assessed as effect on [35S]GTPgammaS binding up to 0.1 uM after 1 hr by liquid scintillation spectrometry; format: functional, cell-based
Chain of Cannabinoid receptor 1 (Homo sapiens) (P21554 whole entry): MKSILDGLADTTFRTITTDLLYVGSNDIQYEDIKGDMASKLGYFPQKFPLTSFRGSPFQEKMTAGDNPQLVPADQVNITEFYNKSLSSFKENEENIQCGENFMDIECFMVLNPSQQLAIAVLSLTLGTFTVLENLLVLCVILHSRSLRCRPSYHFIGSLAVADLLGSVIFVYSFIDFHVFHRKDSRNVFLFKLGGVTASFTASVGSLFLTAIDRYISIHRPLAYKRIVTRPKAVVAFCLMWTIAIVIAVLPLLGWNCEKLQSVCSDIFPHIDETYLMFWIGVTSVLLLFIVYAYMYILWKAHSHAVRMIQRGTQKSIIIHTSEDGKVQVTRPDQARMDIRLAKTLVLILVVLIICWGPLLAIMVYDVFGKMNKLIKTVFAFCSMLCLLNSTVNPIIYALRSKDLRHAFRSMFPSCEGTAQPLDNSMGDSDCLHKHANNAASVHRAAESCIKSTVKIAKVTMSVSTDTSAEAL
Method in brief: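 […] used CHO cells expressing human recombinant CB1, incubated with [³⁵S]GTPγS and a range of compound concentrations alone for 1 h at 37 °C. The reaction was stopped with ice-cold Tris/BSA, filtered on glass-fibre filters and read by liquid scintillation spectrometry. Data are percentage stimulation over basal, mean ± SEM of five experiments.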

Mus musculus [10] = test: Reduction of food intake in fasted C57Bl6/J mouse at 10 to 20 mg/kg, ip administered 15 mins prior to food presentation measured after 1 to 3 hrs; format: functional, organism-based; method in brief: as §2
[11] = target: Cannabinoid receptor 1 (Mus musculus) (UniProt P47746); test: Neutral antagonist activity at CB1 receptor in mouse N1E-115 cells assessed as inhibition of WIN 55,212-2-induced ERK1/2 phosphorylation at 1 uM treated 5 mins prior to WIN 55,212-2 challenge by Western blot analysis; format: cell-based; method in brief: as §1
Mus musculus [12] = test: Toxicity in C57Bl6/J mouse assessed as locomotion blockage at 20 mg/kg, ip; format: organism-based; design: dose 20 mg/kg, route intraperitoneal; settings: in vivo
Method in brief: (§3)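 Fasted C57Bl6/J mice from the food-intake test were given 20 mg/kg ip in saline with Tween 80 and ethanol (each 2.5 wt%).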

Mus musculus [13] = test: Toxicity in C57Bl6/J mouse assessed as mortality at 20 mg/kg, ip; format: organism-based; design: dose 20 mg/kg, route intraperitoneal; settings: in vivo; method in brief: as §3
Mus musculus [14] = test: Increase in food intake in fasted C57Bl6/J mouse at 3 to 10 mg/kg, ip administered 15 mins prior to food presentation measured after 3 hrs; format: functional, organism-based
Mus musculus [15] = test: Reduction of food intake in fasted C57Bl6/J mouse at 3 to 10 mg/kg, ip administered 15 mins prior to food presentation measured after 1 hr; format: functional, organism-based; method in brief: as §2
[16] = target: Cannabinoid receptor 1 (Mus musculus) (UniProt P47746); settings: N1E-115, 1 uM

Compound	Activity [2]	Intrinsic activity [3]	inhibition [4]	Activity [5]	Ratio Ki (Mus musculus [6])	pKi (Cannabinoid receptor 2)	pKi (Cannabinoid receptor 1)	Intrinsic activity [9]	inhibition [11]	Activity (Mus musculus [1])	Activity (Mus musculus [7])	Activity (Mus musculus [8])	Activity (Mus musculus [10])	Activity (Mus musculus [12])	Activity (Mus musculus [13])	Activity (Mus musculus [14])	Activity (Mus musculus [15])	inhibition [16]
Cc1c(/C=C/C2CCCCC2)nn(-c2ccc(Cl)cc2Cl)c1-c1ccc(Cl)cc1	Active	inactive	Active	inactive	0.003	5.42	7.95			Active								
Cc1c(C(NN2CCCCC2)C(F)(F)F)nn(-c2ccc(Cl)cc2Cl)c1-c1ccc(Cl)cc1 (racemic)	Active	inactive		inactive	< 0.057	< 5.30	6.54		Active									
Cc1c(C(=O)NN2CCCCC2)nn(-c2ccc(Cl)cc2Cl)c1-c1ccc(Cl)cc1 [RIMONABANT]				inactive										Toxic	Toxic	Active	Active	Active

More lines, main results first:

Activity [2]	Intrinsic activity [3]	inhibition [4]	Activity [5]	Ratio Ki (Mus musculus [6])	pKi (Cannabinoid receptor 2)	pKi (Cannabinoid receptor 1)	Intrinsic activity [9]	inhibition [11]	Compound	Activity (Mus musculus [1])	Activity (Mus musculus [7])	Activity (Mus musculus [8])	Activity (Mus musculus [10])	Activity (Mus musculus [12])	Activity (Mus musculus [13])	Activity (Mus musculus [14])	Activity (Mus musculus [15])	inhibition [16]
Active	inactive	Active	inactive	0.013	5.71	7.59	inactive		Cc1c(/C(F)=C/C2CCCCC2)nn(-c2ccc(Cl)cc2Cl)c1-c1ccc(Cl)cc1		Non-toxic	Active						
Active		Active	inactive	0.021	5.65	7.34	inactive		Cc1c(C(=O)CC2CCCCC2)nn(-c2ccc(Cl)cc2Cl)c1-c1ccc(Cl)cc1				Active					
Active	inactive			0.103	5.40	6.39			Cc1c(/C(F)=C\C2CCCCC2)nn(-c2ccc(Cl)cc2Cl)c1-c1ccc(Cl)cc1									
Active	inactive		inactive		5.38		inactive	Active	Cc1c(C(O)CC2CCCCC2)nn(-c2ccc(Cl)cc2Cl)c1-c1ccc(Cl)cc1 (racemic)				Active					
